Measured values gathered from unrelated publications.
Lines come from different studies, so protocols differ.
Target: Cholinesterase (BCHE, Homo sapiens, UniProt P06276)
Effect on: enzyme activity
Action: inhibitor

C#CCNc1nc(NCCCC2CCN(Cc3ccccc3)CC2)c(C#N)cc1C#N
IC50 (Ellman): 1.92 µM

CS(=O)(=O)n1cc(Br)c(=O)[nH]c1=O
IC50 (Ellman): 0.195 µM

C[C@@H]1CCCN1CCCCOc1ccc2occc(=O)c2c1
IC50 (Ellman; pH 7.4): 48.5 µM

C[N+](C)(C)CCCCCCCCCC[N+](C)(C)C
IC50: 17.4 µM

C=CCn1c2cc(OC(=O)CCCCN3CCN(Cc4ccc(F)cc4)CC3)ccc2c2ccnc(C)c21
IC50 (Ellman): 0.584 µM

CC(=O)n1ccc(=O)[nH]c1=O
IC50 (Ellman): 0.27 µM

C=CCn1c2cc(OC(=O)CCCCN3CCN(Cc4ccc(C(F)(F)F)cc4)CC3)ccc2c2ccnc(C)c21
IC50 (Ellman): 0.204 µM

CC(C)(C)c1cccc(OP(=O)(Oc2cccc(C(C)(C)C)c2)Oc2cccc(C(C)(C)C)c2)c1
IC50 (liver microsomes): > 20 µg/mL

Cc1cc(O)nc(O)n1
IC50 (Ellman): 0.368 µM

CC(C)c1ccc(OP(=O)(Oc2ccc(C(C)C)cc2)Oc2ccc(C(C)C)cc2)cc1
IC50 (liver microsomes): > 20 µg/mL

C=CCn1c2cc(OC(=O)CCCN3CCN(Cc4ccccc4)CC3)ccc2c2ccnc(C)c21
IC50 (Ellman): 0.163 µM

CC(C)(C)c1ccc(OP(=O)(Oc2ccc(C(C)(C)C)cc2)Oc2ccc(C(C)(C)C)cc2)cc1
IC50 (liver microsomes): > 20 µg/mL

C=CCn1c2cc(OC(=O)CCCCN3CCN(Cc4ccc(C)cc4)CC3)ccc2c2ccnc(C)c21
IC50 (Ellman): 0.581 µM
